# Test results published in ChEMBL document CHEMBL2384906, “Biological activity, design, synthesis and structure activity relationship of some novel derivatives of curcumin containing sulfonamides” (Eur J Med Chem, 2013).
# The source made the active and inactive calls. The rule behind the calls is not given here.
# Legend:
# [1] = test system: Salmonella typhi; assay: Antimicrobial activity against Salmonella typhi ATCC 23564 assessed as diameter of inhibition zone at 80 uM after 24 hrs by Kirby -Baur disc diffusion method; format: functional; conditions: Salmonella enterica subsp. enterica serovar Typhi
# [2] = test system: Escherichia coli; assay: Antimicrobial activity against Escherichia coli ATCC 35218 assessed as diameter of inhibition zone at 80 uM after 24 hrs by Kirby -Baur disc diffusion method; format: functional
# Outline: (§1)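 Kirby-Bauer disc diffusion was used. Acetone stocks (160 µM) were serially doubled down to 80, 40 and 20 µM. 4 µL of each went onto 5 mm sterile paper discs, which were dried 30 min at 50 °C. Inoculum was 1.5 × 10⁸ CFU/mL diluted to 3 × 10² CFU/mL, and 50 µL was spread on Mueller-Hinton agar. After 24 h at 37 °C the inhibition-zone diameter was measured. Ciprofloxacin served as positive control.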
# [3] = test system: Staphylococcus aureus; assay: Antimicrobial activity against Staphylococcus aureus ATCC 11632 after 24 hrs by broth micro serial dilution method; format: functional
# Outline: (§2)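 This was broth microdilution in autoclaved Mueller-Hinton broth. 150 µL of compound per well was serially diluted […], and 50 µL of test organism was added. Plates were incubated 24 h at 37 °C and optical density was read.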
# [4] = test system: Bacillus cereus; assay: Antimicrobial activity against Bacillus cereus MTCC 7350 after 24 hrs by broth micro serial dilution method; format: functional; outline: as §2
# [5] = test system: Staphylococcus aureus; assay: Antimicrobial activity against Staphylococcus aureus ATCC 11632 assessed as diameter of inhibition zone at 80 uM after 24 hrs by Kirby -Baur disc diffusion method; format: functional; outline: as §1
# [6] = test system: Salmonella typhi; assay: Antimicrobial activity against Salmonella typhi ATCC 23564 after 24 hrs by broth micro serial dilution method; format: functional, Salmonella enterica subsp. enterica serovar Typhi
# [7] = test system: Pseudomonas aeruginosa; assay: Antimicrobial activity against Pseudomonas aeruginosa ATCC 15499 assessed as diameter of inhibition zone at 80 uM after 24 hrs by Kirby -Baur disc diffusion method; format: functional; outline: as §1
# [8] = test system: Escherichia coli; assay: Antimicrobial activity against Escherichia coli ATCC 35218 after 24 hrs by broth micro serial dilution method; format: functional; outline: as §2
# [9] = test system: Pseudomonas aeruginosa; assay: Antimicrobial activity against Pseudomonas aeruginosa ATCC 15499 after 24 hrs by broth micro serial dilution method; format: functional; outline: as §2
# [10] = test system: Bacillus cereus; assay: Antimicrobial activity against Bacillus cereus MTCC 7350 assessed as diameter of inhibition zone at 80 uM after 24 hrs by Kirby -Baur disc diffusion method; format: functional; outline: as §1
# [11] = test system: Curvularia lunata; assay: Antifungal activity against Curvularia lunata MTCC 581 assessed as zone of inhibition at 40 uM after 48 hrs by disc diffusion method; format: functional; conditions: MTCC 581, 48 h, read-out: IZ
# Outline: (§3)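 Spores from 4-day potato dextrose agar cultures, suspended in sterile water at 1.5 × 10⁵ CFU/mL. 0.2 mL was spread on potato dextrose agar. 5 mm filter-paper discs soaked with test compound were laid on the lawn. Incubation was 48 h at 28 °C, then the inhibition zone was measured in mm. Fluconazole was the positive control and acetone the negative control.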
# [12] = test system: Trichoderma viride; assay: Antifungal activity against Trichoderma viride MTCC 1107 after 48 hrs; format: functional; conditions: MTCC 1107, 48 h
# [13] = test system: Curvularia lunata; assay: Antifungal activity against Curvularia lunata MTCC 581 assessed as zone of inhibition at 20 uM after 48 hrs by disc diffusion method; format: functional; outline: as §3
# [14] = test system: HepG2; assay: Cytotoxicity against human HepG2 cells after 24 hrs by MTT assay; format: functional, cell-based
# Outline: (§4)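 The MTT assay seeded 5 × 10⁴ cells per well and grew them 24 h in RPMI 1640 with compound at 2.5–200 µM. Medium without cells was the blank and adriamycin the positive control. MTT was added for 4 h at 37 °C, formazan was solubilised, and absorbance was read at 570 nm. IC50 is the concentration that cuts viability 50% against untreated cells.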
# [15] = test system: Curvularia lunata; assay: Antifungal activity against Curvularia lunata MTCC 581 assessed as zone of inhibition at 80 uM after 48 hrs by disc diffusion method; format: functional; conditions: MTCC 581, 48 h, read-out: IZ; outline: as §3
# [16] = test system: Mus musculus; assay: Antiinflammatory activity in mouse assessed as inhibition of carrageenan-induced increase in paw volume at 200 mg/kg administered 1 hr prior to carrageenan challenge measured after 3 hrs relative to control; format: functional
# Outline: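 Mice were fasted 2 h and placed in groups of five. Controls received saline i.p. Phenylbutazone was given at 100 mg/kg i.p., curcumin at 200 mg/kg i.p., and derivatives at 200 mg/kg. After 1 h, 0.1 mL of 1% carrageenan in saline was injected subplantar into the right hind paw. Paw volume was followed by plethysmometer for 3 h, and % inhibition was calculated as (Vc − Vt)/Vc × 100.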
# [17] = test system: Trichoderma viride; assay: Antifungal activity against Trichoderma viride MTCC 1107 assessed as zone of inhibition at 80 uM after 48 hrs by disc diffusion method; format: functional; conditions: MTCC 1107, 48 h, read-out: IZ; outline: as §3
# [18] = test system: Aspergillus niger; assay: Antifungal activity against Aspergillus niger MTCC 1108 after 48 hrs; format: functional
# [19] = test system: Trichoderma viride; assay: Antifungal activity against Trichoderma viride MTCC 1107 assessed as zone of inhibition at 20 uM after 48 hrs by disc diffusion method; format: functional; outline: as §3
# [20] = test system: Aspergillus flavus; assay: Antifungal activity against Aspergillus flavus MTCC 1021 assessed as zone of inhibition at 80 uM after 48 hrs by disc diffusion method; format: functional; outline: as §3
# [21] = test system: Curvularia lunata; assay: Antifungal activity against Curvularia lunata MTCC 581 after 48 hrs; format: functional; conditions: MTCC 581, 48 h
# [22] = test system: Trichoderma viride; assay: Antifungal activity against Trichoderma viride MTCC 1107 assessed as zone of inhibition at 40 uM after 48 hrs by disc diffusion method; format: functional; conditions: MTCC 1107, 48 h, read-out: IZ; outline: as §3
# [23] = test system: QG-56; assay: Cytotoxicity against human QG56 cells after 24 hrs by MTT assay; format: functional, cell-based; outline: as §4
# [24] = test system: Aspergillus niger; assay: Antifungal activity against Aspergillus niger MTCC 1108 assessed as zone of inhibition at 80 uM after 48 hrs by disc diffusion method; format: functional; outline: as §3
# [25] = test system: Aspergillus flavus; assay: Antifungal activity against Aspergillus flavus MTCC 1021 after 48 hrs; format: functional
# [26] = test system: HeLa; assay: Cytotoxicity against human HeLa cells after 24 hrs by MTT assay; format: functional, cell-based; outline: as §4
# [27] = test system: HCT-116; assay: Cytotoxicity against human HCT116 cells after 24 hrs by MTT assay; format: functional, cell-based; outline: as §4
# [28] = Salmonella enterica subsp. enterica serovar Typhi
SMILES,diameter of the inhibition zone (DIZ) [1],diameter of the inhibition zone (DIZ) [2],MIC [3],MIC [4],diameter of the inhibition zone (DIZ) [5],diameter of the inhibition zone (DIZ) [7],"MIC ([8]; ATCC 35218, 24 h)",MIC [9],diameter of the inhibition zone (DIZ) [10],zone of inhibition at 40 µM [11],MIC [12],"MIC [6, 28]",zone of inhibition at 80 µM [15],zone of inhibition at 80 µM [17],MIC [18],inhibition zone (IZ) [20],MIC [21],zone of inhibition at 40 µM [22],inhibition zone (IZ) [24],MIC [8],other results
Cc1cc(C)nc(NS(=O)(=O)c2ccc(N)cc2)n1 [SULFAMETHAZINE],inactive,inactive,inactive,inactive,inactive,inactive,> 160 µM,inactive,inactive,–,–,–,–,–,–,–,–,–,–,–,"MIC ([6]; Salmonella enterica, ATCC 23564, 24 h): > 160 µM"
COc1cc(/C=C/c2nn(-c3ccccc3)c(/C=C/c3ccc(O)c(OC)c3)c2/N=N/c2ccc(S(N)(=O)=O)cc2)ccc1O,inactive,inactive,inactive,inactive,inactive,inactive,–,inactive,inactive,10 mm,80 µM,inactive,11 mm,11 mm,inactive,inactive,> 80 µM,10 mm,inactive,inactive,inhibition zone (IZ) [13]: inactive; IC50 [14]: Not Active; inhibition in vivo at 200 mg/kg [16]: 22.5%; inhibition zone (IZ) [19]: inactive; IC50 [23]: > 100 µM; MIC [25]: inactive; IC50 [26]: > 100 µM; IC50 [27]: Not Active
Nc1ccc(S(=O)(=O)Nc2ccccn2)cc1 [SULFAPYRIDINE],inactive,inactive,inactive,inactive,inactive,inactive,> 160 µM,inactive,inactive,–,–,inactive,–,–,–,–,–,–,–,–,–
Nc1ccc(S(N)(=O)=O)cc1,inactive,inactive,inactive,inactive,inactive,inactive,–,inactive,inactive,–,–,inactive,–,–,–,–,–,–,–,inactive,–
OC(Cn1cncn1)(Cn1cncn1)c1ccc(F)cc1F [FLUCONAZOLE],–,–,–,–,–,–,–,–,–,27 mm,20 µM,–,28 mm,29 mm,inactive,inactive,20 µM,24 mm,inactive,–,"zone of inhibition at 20 µM ([13]; MTCC 581, 48 h, read-out: IZ): 24 mm; zone of inhibition at 20 µM ([19]; MTCC 1107, 48 h, read-out: IZ): 21 mm; MIC ([25]; MTCC 1021, 48 h): > 80 µM"
